The source made the active and inactive calls. The calls are words filed in the database; no cut-off is given here.
Key:
Escherichia coli [1] = test: Antibacterial activity against Escherichia coli ATCC 25922 at 400 ug/disc after 18 hrs by disc diffusion method; assay type: functional, organism-based
Outline: (§1)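 Disc diffusion per CLSI on Mueller–Hinton II agar; 9 mm paper discs loaded from methanol or DMSO solutions to 400 µg per disc, dried; growth inhibition zone diameter read after 18 h at 35 °C.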

Pseudomonas aeruginosa [2] = test: Antibacterial activity against Pseudomonas aeruginosa ATCC 15442 at 400 ug/disc after 18 hrs by disc diffusion method; assay type: functional, organism-based; outline: as §1
[3] = system: Bordetella bronchiseptica; test: Antibacterial activity against Bordetella bronchiseptica ATCC 4617 at 400 ug/disc after 18 hrs by disc diffusion method; assay type: functional, organism-based; outline: as §1
[4] = system: Human immunodeficiency virus 1; test: Antiviral activity against HIV1 infected in human MT4 cells assessed as virus-induced cytopathogenicity after 4 days by MTT assay; assay type: functional, organism-based; conditions: Human immunodeficiency virus 1, MT4, 96 h
Mus musculus [5] = test: Toxicity in Albino Swiss mouse assessed as motor coordination administered at doses equivalent to 0.1 ED50, ip by rota rod test; assay type: organism-based; conditions: in vivo
Escherichia coli [6] = test: Antibacterial activity against Escherichia coli ATCC 10538 at 400 ug/disc after 18 hrs by disc diffusion method; assay type: functional, organism-based; outline: as §1
Candida parapsilosis = test: Antifungal activity against Candida parapsilosis ATCC 22019 at 400 ug/disc after 18 hrs by disc diffusion method; assay type: functional, organism-based
Outline: (§2)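 Yeasts tested by disc diffusion (CLSI) on RPMI agar with 2% glucose; 9 mm paper discs bearing 400 µg compound from methanol or DMSO solution; inhibition zone diameter read after 18 h at 35 °C.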

Mus musculus [7] = test: Toxicity in Albino Swiss mouse assessed as effect on amphetamine-induced hyperactivity administered at doses equivalent to 0.1 ED50, ip; assay type: organism-based; conditions: in vivo
Outline: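 Compound i.p. in 0.5% methylcellulose 60 min before test; amphetamine 5 mg/kg s.c. 30 min before test; single mice in photoresistor actometers, light-beam crossings counted for 30 min.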

Staphylococcus aureus [8] = test: Antibacterial activity against Staphylococcus aureus ATCC 29213 at 400 ug/disc after 18 hrs by disc diffusion method; assay type: functional; outline: as §1
Mus musculus [9] = test: Reduction of 5-hydroxytryptophan-induced head twitch in Albino Swiss mouse administered at doses equivalent to 0.1 ED50, ip; assay type: functional, organism-based
Candida albicans [10] = test: Antifungal activity against Candida albicans ATCC 10231 at 400 ug/disc after 18 hrs by disc diffusion method; assay type: functional, organism-based; outline: as §2
Pseudomonas aeruginosa [11] = test: Antibacterial activity against Pseudomonas aeruginosa NCTC 6749 at 400 ug/disc after 18 hrs by disc diffusion method; assay type: functional, organism-based; outline: as §1
Staphylococcus aureus [12] = test: Antibacterial activity against Staphylococcus aureus ATCC 6538 at 400 ug/disc after 18 hrs by disc diffusion method; assay type: functional; outline: as §1
Mus musculus [13] = test: Anticonvulsant activity in Albino Swiss mouse assessed as protection against pentylenetetrazole-induced severity of clonic or tonic seizures administered at doses equivalent to 0.1 ED50, ip; assay type: functional, organism-based
Bacillus subtilis = test: Antibacterial activity against Bacillus subtilis ATCC 6633 at 400 ug/disc after 18 hrs by disc diffusion method; assay type: functional; conditions: ATCC 6633, 18 h, read-out: DIZ; outline: as §1
Candida albicans [14] = test: Antifungal activity against Candida albicans ATCC 90028 at 400 ug/disc after 18 hrs by disc diffusion method; assay type: functional, organism-based; outline: as §2
Micrococcus luteus [15] = test: Antibacterial activity against Micrococcus luteus ATCC 9341 at 400 ug/disc after 18 hrs by disc diffusion method; assay type: functional; outline: as §1
Pseudomonas aeruginosa [16] = test: Antibacterial activity against Pseudomonas aeruginosa ATCC 27853 at 400 ug/disc after 18 hrs by disc diffusion method; assay type: functional, organism-based; outline: as §1
[17] = system: Staphylococcus epidermidis; test: Antibacterial activity against Staphylococcus epidermidis ATCC 12228 at 400 ug/disc after 18 hrs by disc diffusion method; assay type: functional; outline: as §1
Bacillus cereus = test: Antibacterial activity against Bacillus cereus ATCC 11778 at 400 ug/disc after 18 hrs by disc diffusion method; assay type: functional; outline: as §1
Mus musculus [18] = test: Toxicity in Albino Swiss mouse assessed as locomotor activity administered at doses equivalent to 0.1 ED50, ip measured after 1 hr for 30 mins; assay type: organism-based; conditions: in vivo
Outline: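 Spontaneous locomotor activity of single male Albino Swiss mice in photoresistor actometers (two light beams), beam crossings recorded for 30 min, starting 60 min after i.p. compound in 0.5% methylcellulose.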

[19] = Cytotoxicity against human MT4 cells after 96 hrs by MTT assay; assay type: cell-based
Enterococcus hirae = test: Antibacterial activity against Enterococcus hirae ATCC 10541 at 400 ug/disc after 18 hrs by disc diffusion method; assay type: functional; outline: as §1
Staphylococcus aureus [20] = test: Antibacterial activity against Staphylococcus aureus ATCC 25923 at 400 ug/disc after 18 hrs by disc diffusion method; assay type: functional; outline: as §1
Micrococcus luteus [21] = test: Antibacterial activity against Micrococcus luteus ATCC 10240 at 400 ug/disc after 18 hrs by disc diffusion method; assay type: functional; conditions: ATCC 10240, 18 h, read-out: DIZ; outline: as §1
Mus musculus [22] = test: Antinociceptive activity in Albino Swiss mouse administered at doses equivalent to 0.025 to 0.1 ED50, ip; assay type: functional, organism-based
Mus musculus [23] = test: Toxicity in Albino Swiss mouse assessed as motor coordination administered at doses equivalent to 0.1 ED50, ip by chimney test; assay type: organism-based; conditions: in vivo
Escherichia coli [24] = test: Antibacterial activity against Escherichia coli NCTC 8196 at 400 ug/disc after 18 hrs by disc diffusion method; assay type: functional, organism-based; outline: as §1
Proteus vulgaris = test: Antibacterial activity against Proteus vulgaris NCTC 4635 at 400 ug/disc after 18 hrs by disc diffusion method; assay type: functional, organism-based; outline: as §1
Mus musculus [25] = test: Anticonvulsant activity in Albino Swiss mouse assessed as protection against pentylenetetrazole-induced mortality administered at doses equivalent to 0.1 ED50, ip; assay type: functional, organism-based
Mus musculus [26] = test: Reduction of body temperature in normothermic Albino Swiss mouse administered at doses equivalent to 0.1 ED50, ip measured in rectum by thermistor thermometer analysis; assay type: ADME, organism-based; conditions: in vivo
Staphylococcus aureus [27] = test: Antibacterial activity against Staphylococcus aureus NCTC 4163 at 400 ug/disc after 18 hrs by disc diffusion method; assay type: functional; outline: as §1

## S=C(Nc1cccc(Br)c1)Nc1nc[nH]n1
Escherichia coli [1]
  diameter of the inhibition zone (DIZ): inactive
Pseudomonas aeruginosa [2]
  diameter of the inhibition zone (DIZ): inactive
[3]
  diameter of the inhibition zone (DIZ): inactive
[4]
  EC50: > 50 µM
Mus musculus [5]
  Activity: Non-toxic
Escherichia coli [6]
  diameter of the inhibition zone (DIZ): inactive
Candida parapsilosis
  diameter of the inhibition zone (DIZ): inactive
Mus musculus [7]
  Activity: Non-toxic
Staphylococcus aureus [8]
  diameter of the inhibition zone (DIZ): inactive
Mus musculus [9]
  Activity: Active
Candida albicans [10]
  diameter of the inhibition zone (DIZ): inactive
Pseudomonas aeruginosa [11]
  diameter of the inhibition zone (DIZ): inactive
Staphylococcus aureus [12]
  diameter of the inhibition zone (DIZ): inactive
Mus musculus [13]
  Activity: inactive
Bacillus subtilis
  zone of inhibition at 400 µg/disc: 16 mm
Candida albicans [14]
  diameter of the inhibition zone (DIZ): inactive
Micrococcus luteus [15]; ATCC 9341, 18 h, read-out: DIZ
  zone of inhibition at 400 µg/disc: 15 mm
Pseudomonas aeruginosa [16]
  diameter of the inhibition zone (DIZ): inactive
[17]
  diameter of the inhibition zone (DIZ): inactive
Bacillus cereus
  diameter of the inhibition zone (DIZ): inactive
Mus musculus [18]
  Activity: Non-toxic
[19]
  CC50 at 96 h: 50 µM
Enterococcus hirae
  diameter of the inhibition zone (DIZ): inactive
Staphylococcus aureus [20]
  diameter of the inhibition zone (DIZ): inactive
Micrococcus luteus [21]
  zone of inhibition at 400 µg/disc: 14 mm
Mus musculus [22]
  Activity: Active
Mus musculus [23]
  Activity: Non-toxic
Escherichia coli [24]
  diameter of the inhibition zone (DIZ): inactive
Proteus vulgaris
  diameter of the inhibition zone (DIZ): inactive
Mus musculus [25]
  Activity: inactive
Mus musculus [26]
  Activity: Toxic
Staphylococcus aureus [27]
  diameter of the inhibition zone (DIZ): inactive

## O=C1Nc2ccc(Cl)cc2[C@@](C#CC2CC2)(C(F)(F)F)O1 [EFAVIRENZ]
[19]
  CC50 at 96 h: 37 µM

## COc1ccc(NC(=S)Nc2nc[nH]n2)cc1
[4]
  EC50: > 100 µM
[19]
  CC50 at 96 h: > 100 µM

## Cc1ccc(NC(=S)Nc2nc[nH]n2)cc1
Escherichia coli [1]
  diameter of the inhibition zone (DIZ): inactive
Pseudomonas aeruginosa [2]
  diameter of the inhibition zone (DIZ): inactive
[3]
  diameter of the inhibition zone (DIZ): inactive
[4]
  EC50: > 50 µM
Escherichia coli [6]
  diameter of the inhibition zone (DIZ): inactive
Candida parapsilosis
  diameter of the inhibition zone (DIZ): inactive
Staphylococcus aureus [8]
  diameter of the inhibition zone (DIZ): inactive
Candida albicans [10]
  diameter of the inhibition zone (DIZ): inactive
Pseudomonas aeruginosa [11]
  diameter of the inhibition zone (DIZ): inactive
Staphylococcus aureus [12]
  diameter of the inhibition zone (DIZ): inactive
Bacillus subtilis
  zone of inhibition at 400 µg/disc: 13 mm
Candida albicans [14]
  diameter of the inhibition zone (DIZ): inactive
Micrococcus luteus [15]
  diameter of the inhibition zone (DIZ): inactive
Pseudomonas aeruginosa [16]
  diameter of the inhibition zone (DIZ): inactive
[17]
  diameter of the inhibition zone (DIZ): inactive
Bacillus cereus
  diameter of the inhibition zone (DIZ): inactive
[19]
  CC50 at 96 h: 59 µM
Enterococcus hirae
  diameter of the inhibition zone (DIZ): inactive
Staphylococcus aureus [20]
  diameter of the inhibition zone (DIZ): inactive
Micrococcus luteus [21]
  zone of inhibition at 400 µg/disc: 12 mm
Escherichia coli [24]
  diameter of the inhibition zone (DIZ): inactive
Proteus vulgaris
  diameter of the inhibition zone (DIZ): inactive
Staphylococcus aureus [27]
  diameter of the inhibition zone (DIZ): inactive

— ChEMBL document CHEMBL2062460, “Disubstituted thiourea derivatives and their activity on CNS: synthesis and biological evaluation” (Eur J Med Chem, 2012)
